Results taken from ChEMBL document CHEMBL1123129, “Hypolipidemic activity of indan-1,3-dione derivatives in rodents” (J Med Chem, 1985).

Experiments:
Format in all cases: functional
[1] = tested on: Mus musculus; assay: Hypolipidemic activity in CF1 male mice at a dose of 20 mg/kg per day, serum cholesterol measured on the 9th day
Method in brief: (§1)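 CF1 male mice (~30 g) were given 20 mg/kg per day ip at 11:00 a.m.; N = 6 per group. Tail-vein serum was collected in nonheparinized microcapillaries. Cholesterol was measured on days 9 and 16 by modified Liebermann–Burchard on duplicate 25 µL samples. Triglyceride was measured on day 16 in a separate group, duplicate 50 µL. Values are % control ± SD; Student's t test.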

[2] = tested on: Mus musculus; assay: Compound was evaluated for the hypolipidemic activity in CF1 male mice at a dose of 20 mg/kg per day intraperitoneally for serum cholesterol at 16th day.; details: route intraperitoneal
Method in brief: (§2)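 CF1 male mice (~30 g) were dosed ip daily. Tail-vein blood was collected on day 9 and day 16 between 8:00 and 9:30 a.m. Serum cholesterol was measured by modified Liebermann–Burchard on duplicate 25-µL samples. Triglyceride was measured on day 16 in a separate group, duplicate 50-µL samples. Values are % control, mean ± SD, N = 6; Student's t test.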

[3] = tested on: Mus musculus; assay: Compound was evaluated for the hypolipidemic activity in CF1 male mice at a dose of 20 mg/kg per day intraperitoneally for serum triglyceride at 16th day.; details: route intraperitoneal; method in brief: as §2
[4] = tested on: Mus musculus; assay: Hypolipidemic activity in CF1 male mice at a dose of 20 mg/kg per day, serum cholesterol measured on the 16th day; method in brief: as §1
[5] = tested on: Mus musculus; assay: Hypolipidemic activity in CF1 male mice at a dose of 20 mg/kg per day, serum triglyceride measured on the 16th day; method in brief: as §1
[6] = tested on: Mus musculus; assay: Compound was evaluated for the hypolipidemic activity in CF1 male mice at a dose of 20 mg/kg per day intraperitoneally of serum cholesterol at 9th day; details: route intraperitoneal; in the assay text read “150 mg/kg” for “20 mg/kg”; method in brief: as §2

SMILES | Serum cholesterol, % of control [1] | Control [2] | Control [3] | Serum cholesterol, % of control [4] | Serum triglyceride, % of control [5] | Control [6]
O=C(O)c1ccc(C2C(=O)c3ccccc3C2=O)cc1 | 95% | 78% | 95% | – | – | –
O=C1c2ccccc2C(=O)C1c1c(Cl)cccc1Cl | 71% | – | – | 68% | 61% | –
Cc1cccc(C2C(=O)c3ccccc3C2=O)c1 | 75% | – | – | 71% | 51% | –
O=C1c2ccccc2C(=O)C1c1ccc(-c2ccccc2)cc1 | 78% | – | – | 64% | 63% | –
CCCCCC1C(=O)c2ccccc2C1=O | 65% | – | – | 64% | 70% | –
CCCCC1C(=O)c2ccccc2C1=O | 74% | – | – | 58% | 63% | –
CCOC(=O)C(C)(C)Oc1ccc(Cl)cc1 [CLOFIBRATE] | – | – | – | 87% | 75% | 88%
O=C1c2ccccc2C(=O)C1c1ccc(Cl)c(Cl)c1 | 93% | – | – | 84% | 89% | –
O=C(O)c1ccccc1C1C(=O)c2ccccc2C1=O | 79% | 78% | 52% | – | – | –
CCOc1ccc(C2C(=O)c3ccccc3C2=O)cc1 | 66% | – | – | 59% | 81% | –
COc1ccccc1C1C(=O)c2ccccc2C1=O | 79% | – | – | 72% | 48% | –
COc1cccc(C2C(=O)c3ccccc3C2=O)c1 | 75% | – | – | 67% | 55% | –
Cc1ccc(C2C(=O)c3ccccc3C2=O)c(C)c1 | 61% | – | – | 54% | 58% | –
O=C1c2ccccc2C(=O)C1c1ccccc1Cl | 75% | – | – | 56% | 55% | –
COc1ccc(C2C(=O)c3ccccc3C2=O)c(OC)c1 | 89% | – | – | 74% | 87% | –
O=C1c2ccccc2C(=O)C1c1ccc(Cl)cc1 [CLORINDIONE] | 64% | – | – | 63% | 47% | –
O=C1c2ccccc2C(=O)C1c1ccc(Cl)cc1Cl | 89% | – | – | 73% | 87% | –
CCC1C(=O)c2ccccc2C1=O | 63% | – | – | 60% | 63% | –
O=C1CC(=O)c2ccccc21 | 74% | – | – | 60% | 79% | –
CCCC1C(=O)c2ccccc2C1=O | 68% | – | – | 66% | 52% | –
O=C1c2ccccc2C(=O)C1c1ccccc1 [PHENINDIONE] | 64% | – | – | 60% | 60% | –
CC1C(=O)c2ccccc2C1=O | 74% | – | – | 58% | 61% | –
O=C1c2ccccc2C(=O)C1c1ccc2ccccc2c1 | 72% | – | – | 66% | 66% | –
Cc1ccccc1C1C(=O)c2ccccc2C1=O | 73% | – | – | 69% | 49% | –
Cc1ccc(C2C(=O)c3ccccc3C2=O)cc1 | 68% | – | – | 65% | 42% | –
O=C1c2ccccc2C(=O)C1c1ccc(Br)cc1 [BROMINDIONE] | 72% | – | – | 56% | 66% | –
O=C1c2ccccc2C(=O)C1c1cccc(Cl)c1 | 70% | – | – | 60% | 70% | –
COc1ccc(C2C(=O)c3ccccc3C2=O)cc1OC | 75% | – | – | 69% | 66% | –
